Data from ChEMBL document CHEMBL4689842, “EUbOPEN Chemogenomics Library wave 1” (2021).
Where “and” joins values, the source holds several entries; their conditions need not be identical. Identical values can stand only once.

System: Fibroblast
Experiment: Multiplex assay against human fibroblast
Assay type: toxicity, cell-based
Procedure, shortened: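 On a CQ1 microscope at 37°C and 5% CO2, live cells were imaged after compound addition. They had been stained at seeding with Hoechst33342, BioTracker Green Microtubule Cytoskeleton Dye, MitoTracker Red and Annexin V Alexa Fluor 680. CellPathfinder machine-learning gating assigned cells to Hoechst high-intensity objects or normal cells, normal cells to healthy, pyknosed or fragmented nuclei, and pyknosed cells to mitotic or apoptotic. Tubulin, mitochondrial-mass and membrane-permeability phenotypes are per cents of healthy-nucleus cells.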

[1] = 12 h, 10 µM, compound concentration 10 uM, replicate 1
[2] = 12 h, 10 µM, compound concentration 10 uM, replicate 2
[3] = 24 h, 10 µM, compound concentration 10 uM, replicate 1
[4] = 24 h, 10 µM, compound concentration 10 uM, replicate 2
[5] = 12 h, 1 µM, compound concentration 1 uM, replicate 1
[6] = 12 h, 1 µM, compound concentration 1 uM, replicate 2
[7] = 24 h, 1 µM, compound concentration 1 uM, replicate 1
[8] = 24 h, 1 µM, compound concentration 1 uM, replicate 2
[9] = 48 h, 10 µM, compound concentration 10 uM, replicate 1
[10] = 48 h, 10 µM, compound concentration 10 uM, replicate 2

## CN1C(=O)c2sccc2N(C)c2nc(Nc3ccc(S(N)(=O)=O)cc3)ncc21
[1]
  Population Apoptotic (%): 73% and 80%
  Population Fragmented Nuclei (%): 30% and 28%
  Population Healthy Nuclei (%): 50% and 56%
  Population Hoechst High Intensity Objects (%): 9% and 15%
  Population Membrane Permeable-Phenotype (%): 7% and 4%
  Population Mitochondria Different-Phenotype (%): 7%
  Population Mitotic Cells (%): 26% and 20%
  Population Normal (%): 90% and 84%
  Population Pyknosed Nuclei (%): 18% and 14%
  Population Tubulin-Different-Phenotype (%): 3% and 7%
  Total Cell Count: 224 and 198
[2]
  Population Fragmented Nuclei (%): 52%
  Population Healthy Nuclei (%): 36% and 33%
  Population Hoechst High Intensity Objects (%): 32% and 34%
  Population Membrane Permeable-Phenotype (%): 13% and 8%
  Population Mitochondria Different-Phenotype (%): 13% and 0%
  Population Mitotic Cells (%): 42% and 100%
  Population Normal (%): 67% and 65%
  Population Pyknosed Nuclei (%): 11% and 13%
  Population Tubulin-Different-Phenotype (%): 4% and 0%
  Total Cell Count: 91 and 55
[3]
  Population Apoptotic (%): 55% and 72%
  Population Fragmented Nuclei (%): 23% and 27%
  Population Healthy Nuclei (%): 60% and 52%
  Population Hoechst High Intensity Objects (%): 14% and 16%
  Population Membrane Permeable-Phenotype (%): 8%
  Population Mitochondria Different-Phenotype (%): 2%
  Population Mitotic Cells (%): 44% and 27%
  Population Normal (%): 85% and 83%
  Population Pyknosed Nuclei (%): 15% and 20%
  Population Tubulin-Different-Phenotype (%): 5% and 3%
  Total Cell Count: 219 and 217
[4]
  Population Apoptotic (%): 45% and 50%
  Population Fragmented Nuclei (%): 59% and 52%
  Population Healthy Nuclei (%): 23% and 36%
  Population Hoechst High Intensity Objects (%): 33% and 37%
  Population Membrane Permeable-Phenotype (%): 0%
  Population Mitochondria Different-Phenotype (%): 6% and 0%
  Population Mitotic Cells (%): 54% and 50%
  Population Normal (%): 66% and 62%
  Population Pyknosed Nuclei (%): 17% and 11%
  Population Tubulin-Different-Phenotype (%): 6% and 15%
  Total Cell Count: 96 and 58

## COc1cc2nccc(Oc3ccc(NC(=O)Nc4cc(C)on4)c(Cl)c3)c2cc1OC.O
[5]
  Population Apoptotic (%): 66% and 58%
  Population Fragmented Nuclei (%): 38% and 29%
  Population Healthy Nuclei (%): 45% and 54%
  Population Hoechst High Intensity Objects (%): 11% and 12%
  Population Membrane Permeable-Phenotype (%): 10% and 8%
  Population Mitochondria Different-Phenotype (%): 10%
  Population Mitotic Cells (%): 33% and 41%
  Population Normal (%): 88% and 87%
  Population Pyknosed Nuclei (%): 16%
  Population Tubulin-Different-Phenotype (%): 13%
  Total Cell Count: 229 and 203
[6]
  Population Apoptotic (%): 40% and 50%
  Population Fragmented Nuclei (%): 63% and 48%
  Population Healthy Nuclei (%): 28% and 18%
  Population Hoechst High Intensity Objects (%): 33% and 40%
  Population Membrane Permeable-Phenotype (%): 27% and 28%
  Population Mitotic Cells (%): 60% and 50%
  Population Normal (%): 66% and 59%
  Population Tubulin-Different-Phenotype (%): 38% and 57%
  Total Cell Count: 95 and 62
[1]
  Population Apoptotic (%): 47%
  Population Fragmented Nuclei (%): 30%
  Population Healthy Nuclei (%): 31%
  Population Hoechst High Intensity Objects (%): 13%
  Population Membrane Permeable-Phenotype (%): 17%
  Population Mitochondria Different-Phenotype (%): 31%
  Population Mitotic Cells (%): 52%
  Population Normal (%): 86%
  Population Pyknosed Nuclei (%): 37%
  Population Tubulin-Different-Phenotype (%): 77%
  Total Cell Count: 163
[2]
  Population Apoptotic (%): 71%
  Population Fragmented Nuclei (%): 11%
  Population Healthy Nuclei (%): 75%
  Population Hoechst High Intensity Objects (%): 3%
  Population Membrane Permeable-Phenotype (%): 36%
  Population Mitochondria Different-Phenotype (%): 97%
  Population Mitotic Cells (%): 28%
  Population Normal (%): 96%
  Population Pyknosed Nuclei (%): 12%
  Population Tubulin-Different-Phenotype (%): 97%
  Total Cell Count: 58
[7]
  Population Apoptotic (%): 76% and 68%
  Population Fragmented Nuclei (%): 41% and 26%
  Population Healthy Nuclei (%): 39% and 59%
  Population Hoechst High Intensity Objects (%): 15% and 11%
  Population Membrane Permeable-Phenotype (%): 3% and 0%
  Population Mitochondria Different-Phenotype (%): 42%
  Population Mitotic Cells (%): 23% and 32%
  Population Normal (%): 84% and 88%
  Population Pyknosed Nuclei (%): 19% and 14%
  Total Cell Count: 231 and 198
[8]
  Population Apoptotic (%): 25%
  Population Fragmented Nuclei (%): 58% and 53%
  Population Healthy Nuclei (%): 34% and 19%
  Population Hoechst High Intensity Objects (%): 35% and 29%
  Population Membrane Permeable-Phenotype (%): 10% and 22%
  Population Mitotic Cells (%): 75%
  Population Normal (%): 64% and 70%
  Total Cell Count: 85 and 67
[3]
  Population Apoptotic (%): 57%
  Population Fragmented Nuclei (%): 29%
  Population Healthy Nuclei (%): 40%
  Population Hoechst High Intensity Objects (%): 19%
  Population Membrane Permeable-Phenotype (%): 11%
  Population Mitochondria Different-Phenotype (%): 53%
  Population Mitotic Cells (%): 42%
  Population Normal (%): 80%
  Population Pyknosed Nuclei (%): 29%
  Population Tubulin-Different-Phenotype (%): 86%
  Total Cell Count: 158
[4]
  Population Apoptotic (%): 92%
  Population Fragmented Nuclei (%): 16%
  Population Healthy Nuclei (%): 60%
  Population Hoechst High Intensity Objects (%): 3%
  Population Membrane Permeable-Phenotype (%): 67%
  Population Mitochondria Different-Phenotype (%): 100%
  Population Mitotic Cells (%): 7%
  Population Normal (%): 96%
  Population Pyknosed Nuclei (%): 23%
  Population Tubulin-Different-Phenotype (%): 97%
  Total Cell Count: 58
[9]
  Population Apoptotic (%): 76%
  Population Fragmented Nuclei (%): 33%
  Population Healthy Nuclei (%): 47%
  Population Hoechst High Intensity Objects (%): 22%
  Population Membrane Permeable-Phenotype (%): 10%
  Population Mitochondria Different-Phenotype (%): 60%
  Population Mitotic Cells (%): 23%
  Population Normal (%): 77%
  Population Pyknosed Nuclei (%): 18%
  Population Tubulin-Different-Phenotype (%): 83%
  Total Cell Count: 148
[10]
  Population Apoptotic (%): 62%
  Population Fragmented Nuclei (%): 36%
  Population Healthy Nuclei (%): 54%
  Population Hoechst High Intensity Objects (%): 10%
  Population Membrane Permeable-Phenotype (%): 0%
  Population Mitochondria Different-Phenotype (%): 75%
  Population Mitotic Cells (%): 37%
  Population Normal (%): 89%
  Population Pyknosed Nuclei (%): 9%
  Population Tubulin-Different-Phenotype (%): 95%
  Total Cell Count: 98
